Results filed as inconclusive are left out.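 Rule for the calls, unless noted: active = inhibition over a set limit, the all-compound mean plus 3 SD, in both replicate runs; inconclusive = over that limit in just one replicate run; inactive = at or under that limit in both runs.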
Experiments:
[1] = S. cerevisiae growth inhibition in permissive medium (OD615), pilot counter-assay for S. cerevisiae lifespan shortening project, permissive growth control (AID 705;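 active = growth inhibition above 25% in both replicates, a cutoff set 3 SD above the mean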); conditions: OD615, 24 h, at 10 µM, active compounds read high
Procedure, shortened: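 assay system = Saccharomyces cerevisiae strain carrying genetically modified DeaD replicative-lifespan system | technique = absorbance (optical density) at 615 nm | buffer or medium = permissive raffinose/galactose medium | timing = cells pre-grown 4 h, then 24 h compound exposure, 30 °C humidified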

[2] = S. cerevisiae growth inhibition in restrictive medium, OD615, pilot screen, restrictive growth control, yeast lifespan reduction project (AID 706;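 active = growth inhibition above a set limit, 3 SD over mean compound inhibition, in both replicates, cut at about 43% in these data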;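 note: modified DeaD lifespan yeast strain shifted to restrictive glucose medium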); conditions: OD615, 48 h, at 10 µM, active compounds read high
Procedure, shortened: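 System: modified S. cerevisiae. Buffer or medium: CSMM-D glucose medium. Incubation: 4 h pre-growth plus 48 h compound exposure, 30 °C. Detection: absorbance (optical density) measured at 615 nm.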

[3] = doxorubicin toxicity protection in MRP-1 cells – H69AR cells, CellTiter-Glo, duplicate, MRP-1 activator project, pilot screen (AID 807;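 active = viability increase at or above a cutoff of the median across tested compounds plus 3 SD, cut at about 8.5% in these data, passing the limit was not always enough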;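 note: compound pretreatment 18-22 h then 72 h combined with doxorubicin; 0% = doxorubicin alone and 100% = vehicle without doxorubicin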); conditions: H69AR viability with doxorubicin, CellTiter-Glo luminescence; at 10 µM; active compounds read high
[4] = viability of HCT116 without oncogenic beta-catenin – human colon tumor cells, pilot screen (AID 823;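 active = cell viability at or below a set limit in both duplicate runs, the limit being the all-compound median minus 4 SD, cut at about 23% in these data, passing the limit was not always enough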;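 note: 0% = wells killed by 20 µM Hyamine and 100% = untreated DMSO cell wells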); conditions: HCT116 beta-catenin knockout viability, CellTiter-Glo, 60 h; at 10 µM; active compounds read low
[5] = viability of PTEN-null HCT116 cells – cell-based, HCT116 clonal line, CellTiter-Glo, pilot screen (AID 824;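 active = viability at or below 27.92% in each of two runs, the all-compound median minus 4 SD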;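 note: 0% = 20 µM Hyamine control and 100% = vehicle cell control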); conditions: HCT116 PTEN-deleted viability, 60 h, at 10 µM, active compounds read low
[6] = RAM pathway blockade in budding yeast – dse1pr::URA3 reporter, 5-FOA selection, pilot screen (AID 869);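 note: 0% = DMSO wells with no growth and 100% = 10 µM 1-NA-PP1 with full growth; RAM network block rescues cells from 5-FOA so hits raise OD615 growth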; conditions: S. cerevisiae dse1pr::URA3 5-FOA growth, OD615, 2 d; at 10 µM; active compounds read high; strain carries analog-sensitive mutant Cbk1 kinase
[7] = RAM signaling pathway blockade in yeast – S. cerevisiae, Pdr1DBD-CYC8 efflux-inhibited sensitized strain, primary screen (AID 1298;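 active = RAM network inhibition above 8.4% in each of two replicates, 3 SD over the compound average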;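 note: 0% = DMSO untreated cells without growth and 100% = 10 µM 1-NA-PP1 full growth; higher means more yeast growth rescued from 5-FOA killing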); conditions: S. cerevisiae cbk1-as DSE1-URA3 strain, 5-FOA growth OD615, 2 d; at 50 µM; active compounds read high

O=c1cc(-c2ccccc2Cl)c2c([nH]1)CCC2
inactive: growth inhibition [1] -9.7% | growth inhibition [2] 0.91% | viability increase [3] -2.8% | viability [4] 94.5% | viability [5] 87.2% | inhibition [6] 1.71% | RAM network inhibition [7] 0.26%

COc1ccc(C(=O)CCC(=O)N2CCN(c3ccc(N4CCOCC4)nn3)CC2)cc1
inactive: growth inhibition [1] 4.94% | growth inhibition [2] -0.495% | viability increase [3] -2.69% | viability [4] 102% | viability [5] 93.8% | inhibition [6] 1.65% | RAM network inhibition [7] 2.53%

Cc1cc(OCC(=O)C(C)(C)C)c2c(C)c(C)c(=O)oc2c1
inactive: growth inhibition [1] -18.8% | growth inhibition [2] -20.7% | viability increase [3] -6.01% | viability [4] 79.9% | viability [5] 73.8% | inhibition [6] 0.31% | RAM network inhibition [7] 6.85%

c1ccc2[nH]c(SCCN3CCOCC3)nc2c1
inactive: growth inhibition [1] -2.45% | growth inhibition [2] 8.19% | viability increase [3] -1.11% | viability [4] 98.9% | viability [5] 104% | inhibition [6] -0.025% | RAM network inhibition [7] 1.35%

COc1ccc(N(CC(=O)Nc2ccc3c(c2)OCO3)S(C)(=O)=O)c(OC)c1
inactive: growth inhibition [1] -12.6% | growth inhibition [2] -4.5% | viability increase [3] -2.19% | viability [4] 97.9% | viability [5] 96.5% | inhibition [6] 1.41% | RAM network inhibition [7] 4.05%

CCOC(=O)N1CCN(C(c2ccc(C)cc2)c2sc3nc(C)nn3c2O)CC1 (stereo unspecified)
inactive: growth inhibition [1] 2.26% | growth inhibition [2] 4.33% | viability increase [3] -0.59% | viability [4] 108% | viability [5] 102% | inhibition [6] 0.185% | RAM network inhibition [7] 0.28%

CC(=O)c1cccc(NC(=O)C2CCCC2)c1
inactive: growth inhibition [1] -9.02% | growth inhibition [2] -23.5% | viability increase [3] -0.26% | viability [4] 102% | viability [5] 95.4% | inhibition [6] 1.08% | RAM network inhibition [7] -2.18%

O=C(CN1C(=O)COc2ccccc21)Nc1ccc(F)cc1
inactive: growth inhibition [1] -5.98% | growth inhibition [2] 6.11% | viability increase [3] -5.59% | viability [4] 106% | viability [5] 91.6% | inhibition [6] 1.26% | RAM network inhibition [7] 0.3%

Clc1ccc(CSc2nnc(-c3ccccn3)n2Cc2ccco2)c(Cl)c1
inactive: growth inhibition [1] -2.3% | growth inhibition [2] 11.9% | viability increase [3] -3.47% | viability [4] 70.2% | viability [5] 64.1% | inhibition [6] 1.68% | RAM network inhibition [7] 7.51%

C=CCOc1ccc(/C(O)=C2/C(=O)C(=O)N(CCCn3ccnc3)C2c2cccs2)cc1 (stereo unspecified)
inactive: growth inhibition [1] -13.8% | growth inhibition [2] 0.445% | viability increase [3] 1.46% | viability [4] 95.2% | viability [5] 98.6% | inhibition [6] -0.285% | RAM network inhibition [7] 1.02%

CCOC(=O)N1CCC(N2Cc3cccc(C(=O)NCc4ccccn4)c3C2=O)CC1
inactive: growth inhibition [1] -4.83% | growth inhibition [2] 8.18% | viability increase [3] -5.24% | viability [4] 99.8% | viability [5] 102% | inhibition [6] 2.19% | RAM network inhibition [7] -1.14%

O=C(NCCN1CCOCC1)NC1(C(F)(F)F)Oc2ccccc2O1
inactive: growth inhibition [1] -11% | growth inhibition [2] 4.58% | viability increase [3] -4.99% | viability [4] 76.3% | viability [5] 84.5% | inhibition [6] 0.645% | RAM network inhibition [7] 0.82%

Cc1cccc(C2CC(c3ccc(F)cc3)Nc3nc(N)nn32)c1 (stereo unspecified)
inactive: growth inhibition [1] -1.75% | growth inhibition [2] 18.4% | viability increase [3] 0.42% | viability [4] 92.3% | viability [5] 77.1% | inhibition [6] 0.09% | RAM network inhibition [7] 0.31%

COc1ccc2cc(CCNC(=O)c3c(-c4ccccc4Cl)noc3C)c(=O)[nH]c2c1
inactive: growth inhibition [1] -14.1% | growth inhibition [2] -21.1% | viability increase [3] -3.23% | viability [4] 103% | viability [5] 92.7% | inhibition [6] 1.02% | RAM network inhibition [7] 4.72%

O=S(=O)(c1ccccc1)N1CCN(C2CCN(Cc3ccccc3)CC2)CC1
inactive: growth inhibition [1] -10.8% | growth inhibition [2] -0.305% | viability increase [3] -1.86% | viability [4] 90.3% | viability [5] 94.4% | inhibition [6] 0.155% | RAM network inhibition [7] 2.72%

CCN1CCN(c2cc(C)c3cc(NC(=O)c4ccncc4)ccc3n2)CC1
inactive: growth inhibition [1] -8.8% | growth inhibition [2] 1.77% | viability increase [3] -4.96% | viability [4] 82.6% | viability [5] 79.5% | inhibition [6] 1.46% | RAM network inhibition [7] 1.77%

CCCNC(=O)Nc1cc(OCC)c(N2CCOCC2)cc1OCC
inactive: growth inhibition [1] -0.41% | growth inhibition [2] 6.55% | viability increase [3] -1.37% | viability [4] 99.6% | viability [5] 105% | inhibition [6] 1.57% | RAM network inhibition [7] 0.87%

CCn1cc(Cl)c(C(=O)Nc2nc3ccccc3n2CCN2CCCCC2)n1
inactive: growth inhibition [1] -5% | growth inhibition [2] 13.4% | viability increase [3] -4.57% | viability [4] 88.8% | viability [5] 92.2% | inhibition [6] 0.905% | RAM network inhibition [7] 2.98%

CCOC(=O)c1c(NC(C)=O)no[n+]1[O-]
inactive: growth inhibition [1] -14.2% | growth inhibition [2] -12.3% | viability increase [3] -2.24% | viability [4] 104% | viability [5] 97.1% | inhibition [6] 0.795% | RAM network inhibition [7] 5.03%

COc1ccc(CC(=O)N2CCN=C2SC)cc1
inactive: growth inhibition [1] 3.24% | growth inhibition [2] -0.34% | viability increase [3] 1.06% | viability [4] 99.3% | viability [5] 103% | inhibition [6] 1.54% | RAM network inhibition [7] 0.48%

COC(=O)C1=C(C)NC(=O)CC1c1cccc(Cl)c1Cl (stereo unspecified)
inactive: growth inhibition [1] -13.4% | growth inhibition [2] -7.53% | viability increase [3] -1.92% | viability [4] 103% | viability [5] 98% | inhibition [6] 2.15% | RAM network inhibition [7] 1.05%

COc1cccc(C(=O)Nc2ccc(S(=O)(=O)Nc3onc(C)c3C)cc2)c1
inactive: growth inhibition [1] -9.3% | growth inhibition [2] -14.8% | viability increase [3] 0.25% | viability [4] 96.1% | viability [5] 97.9% | inhibition [6] 1.99% | RAM network inhibition [7] 7.93%

CCN(CC)c1ccc(NC(=O)COc2ccc(C)cc2)cc1
inactive: growth inhibition [1] -8.23% | growth inhibition [2] -15.4% | viability increase [3] 0.42% | viability [4] 93.6% | viability [5] 85.3% | inhibition [6] 0.255% | RAM network inhibition [7] 0.45%
